# Tb MetRS inh – T. brucei MetRS inhibitors, primary screen, biochemical, luminescence; AID 624268, 2012; methionyl-tRNA synthetase (Trypanosoma brucei brucei); purified T. brucei MetRS, ATP depletion, Kinase-Glo luminescence; 0.4% of 360,000 active; inhibition, % at 11.9 µM;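 active means inhibition above a per-plate cutoff of the control wells' mean inhibition plus 3 SD, cut at about 5.5% in these data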;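 further: 0% = DMSO wells median and 100% = median of wells with control inhibitor compound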
#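 Material: parasite MetRS enzyme / Replication: singlicate, one well per compound / Signal: luminescence of leftover ATP / Schedule: 2 h aminoacylation at 25 °C after 15 min preincubation / Medium: HEPES-MgCl2-KCl buffer plus DTT, spermine, BSA, pyrophosphatase / Doses: 11.9 µM single point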
# MsrA inhibitor – bovine MsrA enzyme inhibitors, primary screen, biochemical, absorbance, HTS; Methionine sulfoxide reductase A (Bos taurus); inhibition, % at 15.5 µM; purified bovine MsrA, absorbance read-out; 0.75% of 360,000 active; in the data active means inhibition above about 4.5%;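 further: 0% = vehicle wells with enzyme and 100% = reference inhibitor wells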
# proCasp7 act – procaspase-7 activators, primary screen, counter-screen for procaspase-3 activator project, biochemical, absorbance, HTS, human; activation, % at 8.5 µM; AID 463210, 2010; 0.093% of 330,000 active; Caspase-7 (Homo sapiens), P55210; recombinant procaspase-7, Ac-DEVD-pNA absorbance 405 nm; D23A/D198A/D206A triple mutant, cannot self-cleave; scale: DMSO 0, 5 µM enzyme 100;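 active means percent activation above the screen-wide mean plus 3 SD, cut at about 25% in these data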
# Target sequence (P55210 whole entry D23A/D198A/D206A): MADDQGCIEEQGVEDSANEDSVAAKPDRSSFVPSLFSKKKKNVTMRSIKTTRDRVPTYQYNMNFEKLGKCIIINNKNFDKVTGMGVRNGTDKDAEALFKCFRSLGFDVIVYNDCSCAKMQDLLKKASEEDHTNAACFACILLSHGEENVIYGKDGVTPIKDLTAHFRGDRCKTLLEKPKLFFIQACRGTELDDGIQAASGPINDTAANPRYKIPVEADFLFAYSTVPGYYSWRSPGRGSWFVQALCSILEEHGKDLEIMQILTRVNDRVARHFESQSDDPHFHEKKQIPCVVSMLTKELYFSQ
#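 System: Uncleavable procaspase-7 mutant enzyme; Amount: 2 µM procaspase-7 mutant as dispensed; Schedule: 1 h compound preincubation, 2 h substrate cleavage, 25 °C; Measured by: 405 nm absorbance of p-nitroaniline; Evaluation: percent activation from buffer-corrected 0–120 min absorbance change; Control set: low DMSO alone, high DMSO plus 5 µM PC-7.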
# procasp3 activ – activators of human procaspase-3 D3A mutant, primary screen, biochemical, absorbance, PC-3 D3A mutant, single concentration; Caspase-3 (Homo sapiens), P42574; recombinant procaspase-3 D3A, Ac-DEVD-pNA absorbance 405 nm; activation, % at 8.5 µM; 0.11% of 330,000 active;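 active means activation above the mean of all tested compounds plus 3 SD, cut at about 21% in these data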;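 further: 0% = DMSO alone and 100% = DMSO wells spiked with extra 5 µM PC-3 D3A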
# Target sequence (P42574 whole entry D9A/D28A/D175A): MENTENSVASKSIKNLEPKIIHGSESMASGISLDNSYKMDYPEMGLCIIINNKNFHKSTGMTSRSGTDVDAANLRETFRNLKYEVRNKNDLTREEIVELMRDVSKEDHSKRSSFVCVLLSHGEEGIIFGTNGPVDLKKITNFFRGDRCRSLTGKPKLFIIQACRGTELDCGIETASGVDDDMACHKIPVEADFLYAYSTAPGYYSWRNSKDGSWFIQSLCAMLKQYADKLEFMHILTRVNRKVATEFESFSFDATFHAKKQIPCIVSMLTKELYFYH
#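 Test system: Procaspase-3 D3A mutant, all three cleavage aspartates alanine | Dosing: Single dose, 8.5 µM nominal compound, 0.8% DMSO | Schedule: 1 h preincubation, 2 h reaction | Technique: 405 nm absorbance of p-nitroaniline, reads at 0 and 120 min | Repeats: One well per compound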
# bovine MsrA act – bovine MsrA enzyme activators, primary screen, biochemical, absorbance, HTS. Methionine sulfoxide reductase A (Bos taurus). purified bovine MsrA, absorbance read-out. activation, % at 10.6 µM. 0.3% of 360,000 active; in the data active means activation above about 7.5%;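 further: 0% = vehicle and 100% = reference activator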
# procasp7 triplic – procaspase-7 activators, counter-screen for procaspase-3 activator project, biochemical, absorbance, triplicate, human. shares compounds with procasp3 activ. recombinant procaspase-7, Ac-DEVD-pNA absorbance; asp23/198/206-to-Ala mutant, cannot self-cleave. activation, % at 8.5 µM. 210 tested, under 10 active. AID 488941, 2010;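 active means mean activation above a set limit taken from an earlier procaspase-7 screen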;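 further: 0% = DMSO wells and 100% = DMSO plus 5 µM procaspase-7 enzyme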
# proCasp3 confirm – activators of human procaspase-3 D3A mutant, confirmation, biochemical, absorbance, PC-3 D3A mutant, triplicate | activation, % at 8.5 µM | shares compounds with procasp3 activ | recombinant PC-3 D3A, Ac-DEVD-pNA absorbance 405 nm; 100% is higher-enzyme control | 10% of 210 active;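 active means mean activation above a set limit carried over from the earlier primary screen, cut at about 22% in these data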
# PC3 D3A act – procaspase-3 activators, counter-screen for dual procaspase-3/7 activator project, biochemical, absorbance, PC-3 D3A mutant, human. AID 493114, 2011. recombinant PC-3 D3A, Ac-DEVD-pNA absorbance 405 nm; aspartates 9, 28, 175 changed to alanine; 100% = enzyme control. activation, % at 8.5 µM. 290 tested, under 10 active. shares compounds with proCasp7 act;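 active means mean percent activation across triplicates above a set limit taken from the earlier primary procaspase-3 screen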;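 further: 0% = DMSO wells and 100% = DMSO wells with 5 µM added PC-3 D3A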
# Procasp7 act – activation of procaspase-7 enzyme – biochemical, absorbance, human, dual procaspase-3/-7 activator project, confirmation; shares compounds with proCasp7 act; AID 493115, 2011; 290 tested, under 10 active; activation, % at 8.5 µM; recombinant procaspase-7, Ac-DEVD-pNA absorbance 405 nm; D23A/D198A/D206A mutant that cannot self-cleave;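 active means mean activation above a set limit carried over from the earlier primary screen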;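 further: 0% = DMSO only and 100% = DMSO with added 5 µM PC-7 enzyme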
# Numbers without * were called inactive; . = not tested or not shown. Shown are actives, neighbours in structure and some others; about 1.5% of the full set was active somewhere.
SMILES,Tb MetRS inh,MsrA inhibitor,proCasp7 act,procasp3 activ,bovine MsrA act,procasp7 triplic,proCasp3 confirm,PC3 D3A act,Procasp7 act
COc1cc2c(cc1OC)C(C)N(C(=O)c1cc3c(s1)-c1ccccc1OC3)CC2 (centres undefined),0,1,37*,26*,-3,.,.,13,11
Cc1cc(Br)c2nc(-c3ccc(Cl)cc3)c(Cc3cccc(Cl)c3)n2c1,.,0,.,.,.,.,.,.,.
Cc1ccc(S(=O)(=O)N(CC(=O)N2CCC(C)CC2)c2ccccc2)cc1,-1,2,1,23*,-3,2,5,.,.
O=c1c(O)c(-c2ccc3c(c2)OCO3)oc2ccccc12,-1,2,30*,37*,-13,.,.,23*,19
Cc1cc(=O)oc2cc(O)ccc12,0,2,20,24*,-9,-21,-13,.,.
O=C(CC1CCCC1)N[C@H](C(=O)N1CCC[C@H]1C(=O)NC1CCCC1)C1CCCCC1,.,0,.,.,.,.,.,.,.
COc1ccc(C2C3=C(CC(C)(C)CC3=O)Nc3c2c(=O)[nH]c(=O)n3Cc2ccccc2)cc1 (centres undefined),-1,2,29*,12,3,.,.,-30,-34
Fc1ccc(C2=NN(c3ccccc3)C(c3ccco3)C2)cc1 (centres undefined),0,1,44*,32*,-2,.,.,-29,-34
CCN(CC)c1ccc(/C=N/NC(=O)c2cccc(S(=O)(=O)Nc3ccccc3OC)c2)c(O)c1,2,2,23,39*,-7,15,20,.,.
C=CCOC(=O)C1=C(C)NC(SCC)=C(C#N)C1c1ccc(Cl)cc1 (centres undefined),-1,0,26*,18,-5,.,.,5,6
Cc1ccc(O)c(CNc2cnc3ccccc3c2)c1,0,1,1,-7,-13,.,.,.,.
Cc1c(CCC(=O)NCCCN2CCCC2=O)c(=O)oc2c(C)c(O)ccc12,-1,2,26*,28*,-3,.,.,-30,-36
Cc1ccc(CNC(=O)C2CCCN(S(=O)(=O)c3cccc4nonc34)C2)cc1 (centres undefined),0,-1,4,0,-3,.,.,.,.
C=CCN(c1ccccc1OC)S(=O)(=O)c1cccc(C(=O)OCC(=O)c2c[nH]c3ccccc23)c1,1,1,-14,22*,-3,3,3,.,.
CCCCNc1cccc2c1S(=O)(=O)N[C@@H](CC(C)C)CO2,.,-1,.,.,.,.,.,.,.
N#C/C(=C\c1cccs1)C(=O)N1CCOCC1,0,1,12,-2,-5,.,.,.,.
Clc1ccc2[nH]c3c(NCC4CCCO4)ncnc3c2c1 (centres undefined),.,1,-6,-1,.,.,.,.,.
Cc1ccc2nc(SCC(=O)Nc3cccc(S(=O)(=O)N(C)C)c3)[nH]c2c1,1,0,1,-1,-1,.,.,.,.
O=C(CCNS(=O)(=O)c1cccc2nsnc12)N1CC(=O)N(CCc2ccccc2)C(=O)C1,0,0,11,24*,-3,2,5,.,.
Cc1[nH]c2ccc(C(=O)N3CCN(c4ccccc4Cl)CC3)cc2c1C,0,0,-4,-1,-1,.,.,.,.
COc1cccc(N(C(=O)c2snc(C(N)=O)c2N)C(C(=O)NCc2ccccc2)c2ccc(O)cc2)c1 (centres undefined),0,0,79*,33*,-2,.,.,-4,-11
Cc1ccc2nc(-c3ccc(NC(=O)c4ccco4)cc3)[nH]c2c1,-1,.,-2,12,-5,.,.,.,.
C=CCn1c(O)c(N=NC(=S)Nc2cccc(OC)c2)c2ccccc21,-1,1,-8,34*,-4,-6,6,.,.
O=C(Nc1cccc(C(=O)O)c1)/C(=C\c1ccc2c(c1)OCO2)NC(=O)c1ccc(Br)o1,1,3,0,0,-5,.,.,.,.
COC(=O)C1=C(C)N(Cc2cccc(C(F)(F)F)c2)C(=NCc2ccc3c(c2)OCO3)NC1CCc1ccccc1 (centres undefined),.,1,.,.,.,.,.,.,.
SMILES,Tb MetRS inh,MsrA inhibitor,proCasp7 act,procasp3 activ,bovine MsrA act,procasp7 triplic,proCasp3 confirm,PC3 D3A act,Procasp7 act
CCCNC(=O)c1c(N)n(-c2cc(OC)cc(OC)c2)c2nc3ccccc3nc12,0,0,29*,115*,1,.,.,-28,-36
COc1ccccc1Nc1nc2c(C)cccc2cc1C#N,-1,0,18,40*,-8,80*,94*,.,.
Fc1ccc(CSc2nc3ncc(Br)cc3[nH]2)cc1,3,-1,11,2,-1,.,.,.,.
COC(=O)C1C(O)=C(C=Nc2ccc(N)cc2)C(=O)CC1(C)C (centres undefined),1,2,36*,11,1,.,.,3,0
C=CC[C@]1(c2ccccc2)C(=O)N2C[C@H]3CON(C)[C@H]3C[C@H]2c2ccccc21,.,-1,.,.,.,.,.,.,.
N#Cc1ccc(/C=C\c2nccc3c2[nH]c2ccccc23)cc1,2,2,1,48*,-1,-21,-14,.,.
COc1ccc(-c2c(C#N)c(N)nc3c2CCc2ccccc2-3)cc1OC,.,1,65*,34*,.,.,.,-29,-35
COC(=O)C1=C(C)N(Cc2ccccc2)C(=S)NC1c1ccc(Br)cc1 (centres undefined),.,1,.,.,.,.,.,.,.
Cc1ccc(C)c(NC(=O)CNC(=O)N2CC(=O)Nc3ccccc32)c1,0,0,-4,2,-2,.,.,.,.
CC(=O)c1cccc(NS(=O)(=O)c2ccc(N/C=C\C(=O)c3ccc(C)cc3)cc2)c1,-1,1,22,38*,5,-1,1,.,.
O=[N+]([O-])c1cccc(COc2ccc(CO)cc2)c1,.,-2,.,.,.,.,.,.,.
